Measurements taken from ChEMBL document CHEMBL1158548, “Tetrahydrochromenoimidazoles as potassium-competitive acid blockers (P-CABs): structure-activity relationship of their antisecretory properties and their affinity toward the hERG channel” (J Med Chem, 2010).
Activity calls are given as the source filed them. No cut-off for these calls is given here.

How the values were obtained:
[1] = tested on: Canis familiaris; assay: Inhibition of pentagastrin-stimulated acid secretion in po dosed Beagle dog fistula model assessed as elevation of intragastric pH after 4 hrs; type: functional, organism-based; details: Canis lupus familiaris
How it was run: (§1)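 Surgically prepared fistula dogs; pentagastrin infused subcutaneously from 1 h after start of pH-metry over 22.5 h; drug or vehicle given orally in capsules 2.5 h after start; intragastric pH recorded continuously for 24 h with combined glass electrode and ambulatory pH meter; duration of pH >5 read from curves.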

[2] = Dissociation constant, pKa at pH 2.0 to 11.0 by potentiometric cosolvent titration; type: physicochemical
[3] = tested on: Gastric gland; assay: Inhibition of acid secretion in New Zealand White rabbit intact gastric glands assessed as [14C]dimethylaminopyridine accumulation by radioactivity; type: functional, tissue-based; details: Oryctolagus cuniculus
How it was run: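 Gastric glands isolated intact from New Zealand rabbits; cellular activity read as reduced accumulation of the weak base 14C-dimethylaminopyridine; pIC50 given as geometric mean of 4-5 determinations.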

[4] = molecular target: hERG (KCNH2) (Homo sapiens, UniProt Q12809); assay: Inhibition of human ERG expressed in CHO-K1 cells at 10 uM by whole-cell patch clamp technique; type: cell-based; details: CHO-K1 cells that express human ERG
How it was run: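 CHO-K1 cells stably transfected with hERG; whole-cell patch clamp recording of tail currents with test compound at 10 μM, three cells per compound; relative block of tail current amplitude given as arithmetic mean.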

[5] = tested on: Rattus norvegicus; assay: Inhibition of pentagastrin-stimulated acid secretion in intraduodenally dosed perfused Sprague-Dawley rat Ghosh Schild model; type: functional; details: intraduodenal
[6] = Octanol/aqueous KCl distribution coefficient, log D at pH 7.4 by potentiometric titration; type: physicochemical
How it was run: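 Octanol/aqueous KCl distribution coefficient from potentiometric titrations across pH 2.0-11.0 at 25 °C.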

[7] = Partition coefficient, log D by HPLC; type: physicochemical; details: octanol/water
How it was run: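 logD by reversed-phase HPLC at 37 °C, calibrated with seven reference substances of known logD.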

[8] = Inhibition of H+/K+ ATPase in hog gastric mucosa by malachite green based competitive binding assay; type: tissue-based, Sus scrofa
How it was run: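 Hog gastric mucosa H+/K+-ATPase, isolated enzyme; competitive binding assay run at pH 7.4; pIC50 reported as geometric mean of 4-5 measurements.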

[9] = tested on: Canis familiaris; assay: Inhibition of pentagastrin-stimulated acid secretion in po dosed Beagle dog fistula model assessed as elevation of intragastric pH; type: functional, organism-based; details: Canis lupus familiaris; how it was run: as §1
[10] = tested on: Rattus norvegicus; assay: Inhibition of pentagastrin-stimulated acid secretion in Sprague-Dawley rat Ghosh Schild model at 3 umol/kg, intraduodenally; type: functional; details: intraduodenal
[11] = tested on: Canis familiaris; assay: Inhibition of pentagastrin-stimulated acid secretion in po dosed Beagle dog fistula model assessed as elevation of intragastric pH after 8 hrs; type: functional, organism-based; details: Canis lupus familiaris; how it was run: as §1
[12] = tested on: Canis familiaris; assay: Inhibition of pentagastrin-stimulated acid secretion in po dosed Beagle dog fistula model assessed as elevation of intragastric pH after 2 hrs; type: functional, organism-based; details: Canis lupus familiaris; how it was run: as §1
[13] = tested on: Canis familiaris; assay: Inhibition of pentagastrin-stimulated acid secretion in po dosed Beagle dog fistula model assessed as elevation of intragastric pH after 2.5 hrs; type: functional, organism-based; details: Canis lupus familiaris; how it was run: as §1
[14] = tested on: Canis familiaris; assay: Inhibition of pentagastrin-stimulated acid secretion in Beagle dog fistula model assessed as elevation of intragastric pH at 9 umol/kg, po after 8 hrs; type: functional, organism-based; details: Canis lupus familiaris; how it was run: as §1
[15] = Oral bioavailability in Sprague-Dawley rat Ghosh Schild model; type: ADME, organism-based; details: in vivo
[16] = Clearance in Sprague-Dawley rat Ghosh Schild model; type: ADME, organism-based; details: in vivo
[17] = Clearance in Beagle dog fistula model; type: ADME, organism-based, Canis lupus familiaris; details: in vivo
[18] = Oral bioavailability in Beagle dog fistula model; type: ADME, organism-based, Canis lupus familiaris; details: in vivo

Sequence of hERG (KCNH2) (Q12809 whole entry): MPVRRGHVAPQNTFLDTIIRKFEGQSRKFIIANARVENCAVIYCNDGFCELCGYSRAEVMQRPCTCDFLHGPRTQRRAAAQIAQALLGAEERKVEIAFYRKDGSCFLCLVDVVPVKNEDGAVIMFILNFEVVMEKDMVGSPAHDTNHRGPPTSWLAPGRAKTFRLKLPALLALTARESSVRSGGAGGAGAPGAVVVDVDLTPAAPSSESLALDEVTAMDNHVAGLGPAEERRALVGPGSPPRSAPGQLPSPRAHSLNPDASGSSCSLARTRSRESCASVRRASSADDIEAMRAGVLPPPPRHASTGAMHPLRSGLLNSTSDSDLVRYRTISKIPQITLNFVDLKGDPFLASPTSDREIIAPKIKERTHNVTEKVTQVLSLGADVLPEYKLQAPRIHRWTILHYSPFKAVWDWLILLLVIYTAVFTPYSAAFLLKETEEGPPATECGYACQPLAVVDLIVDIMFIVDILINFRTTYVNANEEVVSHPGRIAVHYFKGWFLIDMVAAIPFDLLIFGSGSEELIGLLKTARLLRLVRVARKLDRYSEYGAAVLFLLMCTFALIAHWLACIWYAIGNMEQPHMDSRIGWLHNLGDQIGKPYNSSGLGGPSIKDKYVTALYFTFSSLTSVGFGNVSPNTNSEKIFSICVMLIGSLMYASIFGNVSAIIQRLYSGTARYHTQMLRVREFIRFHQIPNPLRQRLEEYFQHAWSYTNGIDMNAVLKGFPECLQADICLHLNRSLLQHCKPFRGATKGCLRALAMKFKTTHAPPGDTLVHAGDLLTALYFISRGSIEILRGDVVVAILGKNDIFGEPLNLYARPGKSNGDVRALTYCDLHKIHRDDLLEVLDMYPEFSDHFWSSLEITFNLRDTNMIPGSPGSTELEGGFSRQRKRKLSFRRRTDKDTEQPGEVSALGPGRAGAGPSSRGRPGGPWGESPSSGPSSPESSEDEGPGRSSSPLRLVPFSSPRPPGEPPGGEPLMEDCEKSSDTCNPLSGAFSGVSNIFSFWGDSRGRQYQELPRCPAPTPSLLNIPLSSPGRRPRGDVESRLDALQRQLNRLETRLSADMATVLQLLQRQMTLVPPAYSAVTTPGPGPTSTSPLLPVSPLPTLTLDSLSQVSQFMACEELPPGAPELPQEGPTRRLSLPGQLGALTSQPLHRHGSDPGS

| Structure (SMILES) | Activity [1] | pKa ([2]; read-out: pKa) | IC50 [3] | inhibition at 10 µM [4] | ED50 [5] | logD [6] | logD [7] | pIC50 [8] | Activity [9] | inhibition in vivo at 3 µmol/kg [10] | pKa [2] | Activity [11] | Activity [12] | Activity [13] | Activity [14] | bioavailability [15] | clearance [16] | clearance [17] | bioavailability [18] |
| --- | --- | --- | --- | --- | --- | --- | --- | --- | --- | --- | --- | --- | --- | --- | --- | --- | --- | --- | --- |
| Cc1cc(Cl)ccc1[C@@H]1CCc2c(C(=O)N(C)C)cc3c(nc(C)n3C)c2O1 | Active | 5.59 | 200 nM | -6% | 0.1 µmol/kg | 3.4 | 3.2 | 6.1 | – | – | – | – | – | – | – | – | – | – | – |
| CCc1ccccc1[C@@H]1CCc2c(C(=O)N(C)C)cc3c(nc(C)n3C)c2O1 | – | – | 1260 nM | 11% | 0.5 µmol/kg | – | 3 | 5.4 | inactive | – | – | – | – | – | – | – | – | – | – |
| Cc1nc2c3c(c(C(=O)N(C)C)cc2n1C)CC[C@@H](c1ccc(F)cc1)O3 | – | 5.65 | 1000 nM | 28% | 0.1 µmol/kg | 2.36 | 2.7 | 5.3 | – | – | – | – | – | – | – | – | – | – | – |
| Cc1ccccc1[C@@H]1CCc2c(C(=O)N3CC(C)(O)C3)cc3c(nc(C)n3C)c2O1 | – | – | 79400 nM | 1% | 3 µmol/kg | – | 2.5 | 4.7 | – | 10% | – | – | – | – | – | – | – | – | – |
| Cc1ccccc1[C@@H]1CCc2c(C(=O)N(C)C)cc3c(nc(C4CC4)n3C)c2O1 | – | 5.28 | – | 6% | 0.1 µmol/kg | 2.84 | 3.3 | – | inactive | – | – | – | – | – | – | – | – | – | – |
| Cc1nc2c3c(c(C(=O)N(C)C)cc2n1C)CC[C@@H](c1ccc(Cl)cc1Cl)O3 | – | 5.36 | 398 nM | 59% | 0.3 µmol/kg | 3.66 | 3.3 | 6 | – | – | – | – | – | – | – | – | – | – | – |
| Cc1ccccc1[C@@H]1CCc2c(C(=O)N3CCC3C(N)=O)cc3c(nc(C)n3C)c2O1 (some centres not stated) | – | – | – | 7% | 3 µmol/kg | – | 2.3 | 4.6 | – | 22% | – | – | – | – | – | – | – | – | – |
| CC(=O)CNC(=O)c1cc2c(nc(C)n2C)c2c1CC[C@@H](c1ccccc1C)O2 | – | – | 1000 nM | 63% | 0.3 µmol/kg | – | 2.8 | 4.6 | inactive | – | 5.62 | – | – | – | – | – | – | – | – |
| CNC(=O)c1cc2c(nc(C)n2C)c2c1CC[C@@H](c1ccc(Cl)cc1C)O2 | – | 5.6 | 794 nM | 45% | 0.15 µmol/kg | 3.46 | 3.1 | 4.9 | – | – | – | Active | – | – | – | – | – | – | – |
| COCc1ccccc1[C@@H]1CCc2c(C(=O)N(C)C)cc3c(nc(C)n3C)c2O1 | – | 5.61 | 15800 nM | 7% | 1.6 µmol/kg | 1.9 | 2.6 | 4.7 | – | – | – | – | – | – | – | – | – | – | – |
| Cc1ccccc1[C@@H]1CCc2c(C(=O)N3CC(C(=O)N(C)C)C3)cc3c(nc(C)n3C)c2O1 | – | – | 79400 nM | 6% | 3 µmol/kg | – | 2.5 | 4.9 | – | 36% | – | – | – | – | – | – | – | – | – |
| Cc1nc2c3c(c(C(=O)N(C)C)cc2n1C)CC[C@@H](c1ccc(Cl)cc1)O3 | – | 5.59 | 398 nM | 84% | 0.15 µmol/kg | 2.92 | 2.9 | 5.1 | Active | – | – | – | Active | – | – | – | – | – | – |
| Cc1cc(Cl)ccc1[C@@H]1CCc2c(C(=O)N3CCC3)cc3c(nc(C)n3C)c2O1 | – | 5.49 | 398 nM | 48% | 0.15 µmol/kg | 3.43 | 3.2 | 5.2 | – | – | – | – | – | – | – | – | – | – | – |
| Cc1sccc1[C@@H]1CCc2c(C(=O)N(C)C)cc3c(nc(C)n3C)c2O1 | – | 5.66 | 1000 nM | 18% | 0.3 µmol/kg | 2.32 | 2.7 | 6.3 | – | – | – | – | – | – | – | – | – | – | – |
| Cc1nc2c3c(c(C(=O)N(C)C)cc2[nH]1)CC[C@@H](c1ccccc1C)O3 | – | 5.66 | 1950 nM | 11% | 0.5 µmol/kg | 2.82 | 2.8 | 5.59 | – | – | – | – | – | – | – | – | – | – | – |
| CNC(=O)c1cc2c(nc(C)n2C)c2c1CC[C@@H](c1ccccc1C)O2 | – | – | 2510 nM | 3% | 0.25 µmol/kg | – | 2.7 | 5.1 | – | – | 5.7 | – | – | Active | – | – | – | – | – |
| COC1CN(C(=O)c2cc3c(nc(C)n3C)c3c2CC[C@@H](c2ccccc2C)O3)C1 | – | – | 631 nM | 18% | 0.3 µmol/kg | – | 2.9 | 5.2 | Active | – | 5.66 | – | – | – | – | – | – | – | – |
| Cc1nc2c3c(c(C(=O)N(C)C)cc2n1C)CC[C@@H](c1ccc2ccccc2c1)O3 | – | 5.57 | 63100 nM | 65% | 3 µmol/kg | 3.37 | 3.2 | 4.1 | – | – | – | – | – | – | – | – | – | – | – |
| Cc1ccccc1[C@@H]1CCc2c(C(=O)N(C)C)cc3c(nc(C)n3C)c2O1 | – | – | 794 nM | 33% | 0.23 µmol/kg | – | 2.8 | 5.3 | – | – | 5.68 | – | – | – | Active | 64% | 21 mL/min/kg | 4.67 mL/min/kg | 72% |
| Cc1nc2c3c(c(C(=O)N(C)C)cc2n1C)CC[C@@H](c1ccccc1F)O3 | – | 5.55 | 1580 nM | 9% | 0.5 µmol/kg | 2.41 | 2.7 | 4.9 | – | – | – | – | – | – | – | – | – | – | – |
